# Assay results of several laboratories.
# Protocols differ between the studies behind these lines.
# Route: oral
SMILES,species,sample,dose,notes,bioavailability
Cc1cc(C(=O)O)nc(N2C[C@H]3C[C@@H](c4ccccc4C(F)(F)F)C[C@H]3C2)n1,Sprague-Dawley rat,plasma,12.7 µmol/kg,single dose,> 100%
Cc1cn(-c2cc(NC(=O)c3cccc(-c4ccc5nc(NC(=O)C6CC6)sc5n4)c3)cc(C(F)(F)F)c2)cn1,rat,serum,2 mg/kg,,4.7%
Oc1c(-n2ccnc2)cnn1-c1cc(N2CCCCC2)ncn1,rat,plasma,30 mg/kg,,39%
N#Cc1ccc(Nc2nc(N)cc(Oc3c(F)cc(-c4ccc(C#N)cc4)cc3F)n2)cc1,Sprague-Dawley rat,plasma,5 mg/kg,,6.51%
COc1nc2[nH]c(C(F)(F)F)nc2nc1Nc1ccc(OC(F)(F)F)cc1F,Sprague-Dawley rat,serum,5 mg/kg,,100%
Cn1cc(-c2cc(N3CCCS3(=O)=O)ccc2Oc2ccc(F)cc2F)c2c(F)c[nH]c2c1=O,Sprague-Dawley rat,plasma,3 mg/kg,,20 to 30%
CN1CCC(COc2cnc(-c3cccc(Cn4nc(-c5cccc(C#N)c5)ccc4=O)c3)nc2)CC1,male Sprague-Dawley rat,plasma,20 mg/kg,,56%
CCOC(=O)[C@@]12C[C@@H]1[C@@H](n1ccc3c(NC)nc(C#Cc4ccc(Cl)s4)nc31)[C@H](O)[C@@H]2O,male Sprague-Dawley rat,plasma,5 mg/kg,,92%
N#Cc1ccc(-c2ccc(C[C@@H](C#N)NC(=O)[C@@H]3CCCCN3)cc2)cc1,Sprague-Dawley rat,plasma,3 mg/kg,,80%
CNC(=O)c1cccc(-c2ccc([C@@H](O)[C@H]3O[C@H](CO)[C@@H](O)[C@H](O)[C@@H]3O)c(C)c2)c1,male Sprague-Dawley rat,plasma,10 mg/kg,single dose,1.95%
C=CC(=O)Nc1cc(Nc2nccc(Nc3cc(Cl)c(F)cc3C(C)(C)O)n2)c(OC)cc1N1CC[C@@H](N(C)C)C1,Wistar rat,plasma,3 mg/kg,,39.6%
COc1c(C#N)ccnc1N1C2CCC1CN(C(=O)c1cccnc1-n1cccn1)C2,rat,plasma,30 mg/kg,,8.5%
Oc1c(-n2ccnn2)cnn1-c1cc(N2CCOCC2)ncn1,rat,plasma,30 mg/kg,,34%
Oc1c(Br)cc(Cl)c2cccnc12,Sprague-Dawley rat,plasma,20 mg/kg,,39%
O=C(Nc1cc(F)c(F)c(F)c1)c1ccc(F)c(S(=O)(=O)NCc2cccc(B(O)O)c2)c1,male Sprague-Dawley rat,plasma,20 mg/kg,,2.85%
COc1ccc2c(Cc3ccccc3F)c3n(c(=O)c2c1OC)CCc1cc2c(cc1-3)OCO2,rat,plasma,5 mg/kg,,15%
